The results in this text go back to ChEMBL document CHEMBL2434961, “Development of 3-phenyl-4,5,6,7-tetrahydro-1H-pyrazolo[4,3-c]pyridine derivatives as novel Mycobacterium tuberculosis pantothenate synthetase inhibitors” (Eur J Med Chem, 2013).

≈ marks a conversion by molar mass, not a printed value.

In the first series the target is T1, Pantothenate synthetase (Mycobacterium tuberculosis) (UniProt P9WIL5).
T1 sequence (whole entry): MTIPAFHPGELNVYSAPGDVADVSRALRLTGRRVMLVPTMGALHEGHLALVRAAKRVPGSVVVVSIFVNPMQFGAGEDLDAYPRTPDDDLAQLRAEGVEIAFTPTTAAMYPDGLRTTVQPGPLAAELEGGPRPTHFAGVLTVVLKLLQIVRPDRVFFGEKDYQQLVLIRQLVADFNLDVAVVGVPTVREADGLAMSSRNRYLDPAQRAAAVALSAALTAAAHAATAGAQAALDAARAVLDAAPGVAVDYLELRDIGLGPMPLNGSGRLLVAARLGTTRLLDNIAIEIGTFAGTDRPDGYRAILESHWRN
Description: Inhibition of Mycobacterium tuberculosis pantothenate synthetase cloned in Escherichia coli BL21 (DE3) using ATP, beta-alanine, pantoic acid as substrate assessed as NAD+ production at 100 uM measured every 12 secs for 120 secs by spectrophotometric analysis relative to control.
Details: not given
In outline: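 Coupled assay linking AMP from β-alanine plus pantoate condensation to NADH oxidation via myokinase, pyruvate kinase and lactate dehydrogenase. Mix held NADH, pantoic acid, β-alanine, ATP, phosphoenolpyruvate and MgCl₂ in buffer; compound (100 µM) added; reaction started with PS. A340 read every 12 s for 120 s. % inhibition = 100 × (1 − (compound rate − background)/(full rate − background)).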
Turning to `CC(=O)c1ccc(S(=O)(=O)N2CCc3c(c(-c4ccccc4)nn3C(=O)c3ccccc3)C2)cc1`, the inhibition came out at 78.5%.
Regarding `O=C(Nc1cccc2ccccc12)N1CCc2c(c(-c3ccccc3)nn2C(=O)c2ccccc2)C1`, the inhibition came to 89.8%.
The same measure, in the same setting: for `O=C(c1ccccc1)n1nc(-c2ccccc2)c2c1CCN(S(=O)(=O)c1ccc(F)cc1)C2` the value was 77%; for `O=C(Nc1ccc(Br)cc1)N1CCc2c(c(-c3ccccc3)nn2C(=O)c2ccccc2)C1`, 60.6%; for `O=C(Nc1ccc([N+](=O)[O-])cc1)N1CCc2c(c(-c3ccccc3)nn2C(=O)c2ccccc2)C1`, 95.7%.
Take `O=C(C1CCCCC1)n1nc(-c2ccccc2)c2c1CCN(C(=S)Nc1ccc(Cl)cc1)C2`: the inhibition is 56.3%.
For `Cc1ccc(NC(=S)N2CCc3c(c(-c4ccccc4)nn3C(=O)C3CCCCC3)C2)cc1`, the inhibition came out at 50.5%.

Tested on in another series: not listed separately
The series is described as follows: Cytotoxicity against mouse RAW264.7 cells assessed as inhibition of cell viability at 50 uM after 72 hrs by MTT assay relative to control. The format is cell-based. The conditions noted are these: read-out: INH. In outline: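 RAW 264.7 mouse macrophage cells exposed to compound at 50 µM for 72 h. Viability assessed by cellular conversion of MTT to formazan.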
On to `CC(=O)c1ccc(S(=O)(=O)N2CCc3c(c(-c4ccccc4)nn3C(=O)c3ccccc3)C2)cc1`, for which the cytotoxicity at 72 h, 50 µM was determined as 5.3%.
As to `O=C(Nc1cccc2ccccc12)N1CCc2c(c(-c3ccccc3)nn2C(=O)c2ccccc2)C1`, the cytotoxicity at 72 h, 50 µM was found to be 4.7%.
The same measure, in the same setting: the same measure for `O=C(c1ccccc1)n1nc(-c2ccccc2)c2c1CCN(S(=O)(=O)c1ccc(F)cc1)C2`: 0%; for `O=C(Nc1ccc(Br)cc1)N1CCc2c(c(-c3ccccc3)nn2C(=O)c2ccccc2)C1`: 42%.
Still for that read-out and setting: the same measure for `O=C(Nc1ccc([N+](=O)[O-])cc1)N1CCc2c(c(-c3ccccc3)nn2C(=O)c2ccccc2)C1`: 0%.
Consider `O=C(C1CCCCC1)n1nc(-c2ccccc2)c2c1CCN(C(=S)Nc1ccc(Cl)cc1)C2`, for which the cytotoxicity at 72 h, 50 µM turned out to be 51.1%.
`Cc1ccc(NC(=S)N2CCc3c(c(-c4ccccc4)nn3C(=O)C3CCCCC3)C2)cc1`: the cytotoxicity at 72 h, 50 µM stood at 27.8%.

A further series concerns the target T2, Pantothenate synthetase (Mycobacterium tuberculosis, UniProt P9WIL5).
T2 sequence (P9WIL5 whole entry): T1 sequence (whole entry)
The series is described as follows: Inhibition of Mycobacterium tuberculosis pantothenate synthetase cloned in Escherichia coli BL21 (DE3) using ATP, beta-alanine, pantoic acid as substrate assessed as NAD+ production measured every 12 secs for 120 secs by spectrophotometric analysis.
Details: not given
In outline: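 Same AMP-coupled NADH/A340 PS assay (NADH, pantoic acid, β-alanine, ATP, PEP, MgCl₂, myokinase, pyruvate kinase, LDH; reaction started with enzyme; read every 12 s for 120 s). IC₅₀ determined for compounds exceeding 60% inhibition at 100 µM, using rate-based % inhibition corrected for background.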
As for `CC(=O)c1ccc(S(=O)(=O)N2CCc3c(c(-c4ccccc4)nn3C(=O)c3ccccc3)C2)cc1`, the 50% inhibitory concentration (IC50) was found to be 39.1 µM.
As for `O=C(Nc1cccc2ccccc12)N1CCc2c(c(-c3ccccc3)nn2C(=O)c2ccccc2)C1`, the IC50 was found to be 38.2 µM.
`O=C(c1ccccc1)n1nc(-c2ccccc2)c2c1CCN(S(=O)(=O)c1ccc(F)cc1)C2`: the half-inhibitory concentration (IC50) came out at 38.6 µM.
In the case of `CC(C)(C)OC(=O)N1CCc2[nH]nc(-c3ccccc3)c2C1`, the half-maximal inhibitory concentration (IC50) stood at 21.8 µM.
As for `O=C(Nc1ccc(Br)cc1)N1CCc2c(c(-c3ccccc3)nn2C(=O)c2ccccc2)C1`, the half-inhibitory concentration (IC50) was found to be 82.1 µM.
Turning to `O=C(Nc1ccc([N+](=O)[O-])cc1)N1CCc2c(c(-c3ccccc3)nn2C(=O)c2ccccc2)C1`, the half-maximal inhibitory concentration (IC50) is 21.8 µM.

A further series has as its target T2, Pantothenate synthetase. The series is described as follows: Binding affinity to Mycobacterium tuberculosis pantothenate synthetase.
Details: not given
For the compound `Cc1ccc2c(c1)C=C(C(=O)NS(=O)(=O)c1cc3ccccc3o1)C2CC(=O)O` (centres undefined), the dissociation constant (Kd) is 1.8 µM.

Another series concerns Mycobacterium tuberculosis. The series is described as follows: Antibacterial activity against Mycobacterium tuberculosis H37Rv ATCC 27294 assessed as growth inhibition after 28 days by agar dilution method. Type of series: functional. The conditions noted are these: H37Rv ATCC 27294, 672 h. The gist of the method:
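Two-fold serial dilutions incorporated into Middlebrook 7H11 agar with OADC, final 50 to 0.78 µg/mL. Inoculum of 1 mg/mL (wet weight) in 0.05% Tween 80 saline, diluted 10⁻² to ~10⁷ cfu/mL. 5 µL spotted per tube, incubated at 37 °C for 28 days. MIC is the lowest concentration giving complete growth inhibition.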
Turning to `CC(=O)c1ccc(S(=O)(=O)N2CCc3c(c(-c4ccccc4)nn3C(=O)c3ccccc3)C2)cc1`, the MIC worked out at 51.5 µM (≈ 25 µg/mL).
`O=C(Nc1cccc2ccccc12)N1CCc2c(c(-c3ccccc3)nn2C(=O)c2ccccc2)C1`: the minimal inhibitory concentration (MIC) was 48.8 µM (≈ 23.1 µg/mL).
`O=C(c1ccccc1)n1nc(-c2ccccc2)c2c1CCN(S(=O)(=O)c1ccc(F)cc1)C2`: the minimum inhibitory concentration (MIC) is 54.2 µM (≈ 25 µg/mL).
`CC(C)(C)OC(=O)N1CCc2[nH]nc(-c3ccccc3)c2C1`: the MIC turned out to be 26.7 µM (≈ 7.99 µg/mL).
Same read-out and setting: for `O=C(Nc1ccc(Br)cc1)N1CCc2c(c(-c3ccccc3)nn2C(=O)c2ccccc2)C1` the value was 99.7 µM (≈ 50 µg/mL).
With `O=C(Nc1ccc([N+](=O)[O-])cc1)N1CCc2c(c(-c3ccccc3)nn2C(=O)c2ccccc2)C1`, the MIC came out at 26.7 µM (≈ 12.5 µg/mL).
`O=C(C1CCCCC1)n1nc(-c2ccccc2)c2c1CCN(C(=S)Nc1ccc(Cl)cc1)C2`: the MIC is 109 µM (≈ 52.2 µg/mL).
Turning to `Cc1ccc(NC(=S)N2CCc3c(c(-c4ccccc4)nn3C(=O)C3CCCCC3)C2)cc1`, the MIC is 51.1 µM (≈ 23.4 µg/mL).
